According to the RNAGym collection of RNA variant scans (doi:10.1126/science.aae0568):
Variants at the floor of the assay were thinned out.

B1: tRNA (parent)
chain: GUUCCGUUGGCGUAAUGGUAACGCGUCUCCCUCCUAAGGAGAAGACUGCGGGUUCGAGUCCCGUACGGAACG

Variants of: B1
Assay: yeast fitness relative to wild type (ratio to wild type); higher = fitter; tRNA-Arg(CCU), competitive growth, 37 C, YPD
Method in brief: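 For this measurement, the tRNA-Arg(CCU) gene was varied by chemical synthesis at a 3% per-site mutation rate across 69 sites, and each variant was placed at the native genomic locus in Saccharomyces cerevisiae. The pooled strains went through a 24-hour competition in YPD at 37°C in six parallel replicates, with amplicons from start and end populations read by 100-nucleotide paired-end sequencing. Darwinian fitness relative to wild type followed from the change in each genotype's frequency. Genotypes needed ≥ 100 starting reads, and estimates < 0.5 were set to 0.5.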

Going from G12A A65C to G12A A20G U26C C29U C31G C33U A42U, the yeast fitness falls from 0.851 to at most 0.5.

First: G12A C31U G41A
Second: G12A A20G U26C C31G C33U A42U
The yeast fitness of the first is higher: 0.686 for the first, at most 0.5 for the second.

G12A C62U G63A and G12A C24G C29A A69U A70G cannot be ordered by yeast fitness: at most 0.5 for the first, at most 0.5 for the second.

G12A G18C C62U G63C A70C and G12A A45G U47C U59A cannot be ordered by yeast fitness: at most 0.5 for the first, at most 0.5 for the second.

First: G12A C27G G48A
Second: G12A C29A A42U
The yeast fitness of the first is lower: at most 0.5 for the first, 0.616 for the second.

Going from G12A A21U C55G C60A C61G C66G to G12A C24U A36C C46U C60U A65C, the yeast fitness rises from at most 0.5 to 0.729.

Going from G12A G39C C66U to G12A C30A C46G, the yeast fitness rises from 0.572 to 0.649.

G12A G23A U35G A36G C46U A57U and G12A A14C C27G C46G A65G cannot be ordered by yeast fitness: at most 0.5 for the first, at most 0.5 for the second.

G12A G18A C31U A70G and G12A A20G A45U C49G G52C cannot be ordered by yeast fitness: at most 0.5 for the first, at most 0.5 for the second.

Compared with G12A G17A, G12A C31U C61U U64A is lower in yeast fitness: 0.881 for the first, at most 0.5 for the second.

First: G12A C22A
Second: G12A C22U
The yeast fitness of the first is higher: 1.03 for the first, 0.873 for the second.

Going from G12A A20C C61G C66A to G12A G18A A21U G41A C46U, the yeast fitness rises from at most 0.5 to 0.535.

First: G12A G48A C66U G67A
Second: G12A A21G C31A
The yeast fitness of the first is lower: at most 0.5 for the first, 0.625 for the second.

G12A A15C G39C C46U and G12A G18C A42U G58A G68A cannot be ordered by yeast fitness: at most 0.5 for the first, at most 0.5 for the second.

First: G12A G63A G67A
Second: G12A C24A
The yeast fitness of the first is lower: at most 0.5 for the first, 0.751 for the second.

Going from G12A C24U to G12A C24G, the yeast fitness rises from 0.697 to 0.758.

First: G12A A14C C34U A37G
Second: G12A A70C
The yeast fitness of the first is lower: at most 0.5 for the first, 0.936 for the second.

Going from G12A C27A G56C to G12A A21G C24G U28G, the yeast fitness rises from 0.533 to 0.992.

Compared with G12A C29U, G12A A14C C34G C55U is lower in yeast fitness: 0.735 for the first, at most 0.5 for the second.

G12A C22A C24A A36U U53A and G12A C24U G67A A69U cannot be ordered by yeast fitness: at most 0.5 for the first, at most 0.5 for the second.

Going from G12A G41C to G12A G41A, the yeast fitness rises from 0.864 to 0.889.

Compared with G12A A37G G39C A57C, G12A G68A is higher in yeast fitness: at most 0.5 for the first, 0.771 for the second.

G12A A40C C55A and G12A C30G C49A G51A cannot be ordered by yeast fitness: at most 0.5 for the first, at most 0.5 for the second.

G12A A14G C30G C46A G67U and G12A A20C U54C C62U A70G cannot be ordered by yeast fitness: at most 0.5 for the first, at most 0.5 for the second.

G12A G23A U35G A36G A57C C62U and G12A G18C U19C C29U cannot be ordered by yeast fitness: at most 0.5 for the first, at most 0.5 for the second.

Compared with G12A A15G C31A, G12A G50C G68C is higher in yeast fitness: at most 0.5 for the first, 0.522 for the second.

First: G12A A20U C31A G52A C66U
Second: G12A C31G
The yeast fitness of the first is lower: at most 0.5 for the first, 0.963 for the second.

Going from G12A C27G A42C to G12A G41C C60G A70U, the yeast fitness falls from 0.548 to at most 0.5.

Compared with G12A C66A, G12A C66G is higher in yeast fitness: 0.654 for the first, 0.79 for the second.

Going from G12A C66U to G12A G67A, the yeast fitness rises from 0.834 to 0.857.

G12A G17C C66U and G12A A15G U54G cannot be ordered by yeast fitness: at most 0.5 for the first, at most 0.5 for the second.

Compared with G12A C49A G52C, G12A C30A A70U is higher in yeast fitness: at most 0.5 for the first, 0.759 for the second.

Going from G12A G58U A70G to G12A C31G G48C C66G, the yeast fitness falls from 0.538 to at most 0.5.

First: G12A C24U C34G
Second: G12A C24U C34U
The yeast fitness of the first is higher: 0.696 for the first, 0.519 for the second.

G12A A37G U59C and G12A A37G A65G A69C cannot be ordered by yeast fitness: at most 0.5 for the first, at most 0.5 for the second.

Going from G12A A20U A42C G68A to G12A A21U A69C, the yeast fitness falls from 0.519 to at most 0.5.

G12A A15G C49U A65C A70G and G12A G23C C49A A57C cannot be ordered by yeast fitness: at most 0.5 for the first, at most 0.5 for the second.

First: G12A C62U A70G
Second: G12A A36G C55U A69U
The yeast fitness of the first is higher: 0.69 for the first, at most 0.5 for the second.

Going from G12A A36C G51A to G12A C31U A70G, the yeast fitness rises from 0.603 to 0.803.

First: G12A A15C C62U C66G A70G
Second: G12A C22U A37U G50C C66U
The yeast fitness of the first is higher: 0.562 for the first, 0.538 for the second.

G12A G17A U26A A40U and G12A G17C G25C C29G A36U G39A C46U C55U cannot be ordered by yeast fitness: at most 0.5 for the first, at most 0.5 for the second.

Work on G12A C29A A42U C46U C55A G56C yielded a yeast fitness of at most 0.5.
